# According to ChEMBL document CHEMBL1124904, “7-Oxabicyclo[2.2.1]heptyl carboxylic acids as thromboxane A2 antagonists: aza omega-chain analogues” (J Med Chem, 1990):
# Columns and labels:
# [1] = organism: Homo sapiens; test: Ability to inhibit platelet aggregation of human platelet-rich plasma (PRP) induced by 800 uM of AA-IPA (arachidonic acid); format: functional; details: read-out: I50
# Outline: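 Human platelet-rich plasma; aggregation triggered by arachidonic acid at 800 μM. Test acids were also checked against ADP (20 μM)-induced aggregation. I50 taken as the concentration inhibiting aggregation.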
# [2] = organism: Homo sapiens; test: Evaluated for ability to inhibit platelet aggregation of human platelet-rich plasma (PRP) induced by 11.9-epoxymethano-PGH2; format: functional; details: read-out: I50
# Outline: (§1)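 Human PRP aggregation induced by U-46,619 (11,9-epoxymethano-PGH2, stable PGH2/TxA2 mimic) at 5 or 10 μM; I50 reported. Values are single determinations unless otherwise noted.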
# [3] = test system: Cavia porcellus; test: Evaluated for the percent inhibition of arachidonate-induced hypertension resulting in decreases in blood pressure at 3 min after dosing (0.1 mg/kg iv) in anesthetized guinea pig.; format: functional
# Outline: (§2)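 Anesthetized guinea pig dosed iv with antagonist at 0.1 mg/kg (some at 1.0 mg/kg). Arachidonic acid 0.5 mg/kg iv given as challenge 3 or 60 min later. Airway resistance, dynamic compliance and blood pressure recorded; percent inhibition of each response.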
# [4] = test system: Cavia porcellus; test: Evaluated for the percent inhibition of arachidonate-induced air-way resistance at 3 min after dosing (0.1 mg/kg iv) in anesthetized guinea pig.; format: functional; outline: as §2
# [5] = test system: Cavia porcellus; test: Evaluated for the percent inhibition of arachidonate-induced dynamic compliance at 3 min after dosing (0.1 mg/kg iv) in anesthetized guinea pig.; format: functional; outline: as §2
# [6] = target: T1, Thromboxane A2 receptor (Homo sapiens, UniProt P21731); test: Binding affinity was determined from the inhibition of [3H]-SQ 29,548 binding to Thromboxane A2 receptor in human platelet membranes.; format: cell membranes
# T1 sequence (P21731 whole entry): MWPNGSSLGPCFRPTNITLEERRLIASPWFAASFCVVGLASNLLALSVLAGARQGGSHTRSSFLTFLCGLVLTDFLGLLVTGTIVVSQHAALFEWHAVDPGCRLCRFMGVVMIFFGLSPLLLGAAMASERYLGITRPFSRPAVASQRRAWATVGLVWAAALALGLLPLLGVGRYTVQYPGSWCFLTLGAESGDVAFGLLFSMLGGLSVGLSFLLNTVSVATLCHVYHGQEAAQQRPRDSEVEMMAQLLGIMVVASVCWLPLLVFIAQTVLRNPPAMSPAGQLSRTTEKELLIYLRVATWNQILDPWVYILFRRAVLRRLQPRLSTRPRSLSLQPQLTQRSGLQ
# Outline: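 Radioligand binding to human platelet membranes with [5,6-3H2]-SQ 29,548 as tracer; Kd derived from inhibition of specific binding.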
# [7] = test system: Cavia porcellus; test: Evaluated for the percent inhibition of arachidonate-induced air-way resistance at 60 min after dosing (0.1 mg/kg iv) in anesthetized guinea pig.; format: functional; outline: as §2
# [8] = organism: Cavia porcellus; test: Evaluated for its potency in guinea pig trachea (GPT) spirals in the presence of increasing concentrations; format: functional
# Outline: (§3)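 Guinea pig tracheal spirals contracted by U-46,619 in cumulative dose-response curves, repeated with increasing antagonist concentrations; Kb from analysis of the rightward shift.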
# [9] = test system: Cavia porcellus; test: Evaluated for the percent inhibition of arachidonate-induced dynamic compliance at 60 min after dosing (0.1 mg/kg iv) in anesthetized guinea pig.; format: functional; outline: as §2
# [10] = test system: Cavia porcellus; test: Evaluated for the percent inhibition of arachidonate-induced hypertension resulting in decreases in blood pressure at 60 min after dosing (0.1 mg/kg iv) in anesthetized guinea pig.; format: functional; outline: as §2
# [11] = organism: Rattus norvegicus; test: Evaluated for its potency in rat aorta (RA) strips in the presence of increasing concentrations; format: functional
# Outline: (§4)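 Rat aortic strips contracted by U-46,619 in cumulative dose-response curves, repeated with increasing antagonist concentrations; Kb from analysis of the rightward shift.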
# [12] = organism: Homo sapiens; test: Evaluated for ability to inhibit platelet aggregation of human platelet-rich plasma (PRP) induced by 11.9-epoxymethano-PGH2.; format: functional; details: read-out: I50; outline: as §1
# [13] = organism: Cavia porcellus; test: Evaluated for its potency in Guinea pig trachea (GPT) spirals in the presence of increasing concentrations; format: functional; outline: as §3
# [14] = organism: Rattus norvegicus; test: Evaluated for its potency Rat aorta (RA) strips in the presence of increasing concentrations; format: functional; outline: as §4
compound,measurement,setting,value
O=C(O)CCC/C=C/CC1C2CCC(O2)C1CNNC(=O)Cc1ccccc1 (stereo not drawn),IC50,"[1]; Homo sapiens, Plasma",200 nM
CCCCCCCCC(=O)NCC1C2CCC(O2)C1C/C=C/CCCC(=O)O (stereo not drawn),IC50,"[1]; Homo sapiens, Plasma",15000 nM
O=C(O)CCC/C=C/CC1C2CCC(O2)C1CNCC(=O)Nc1ccccc1 (stereo not drawn),IC50,"[1]; Homo sapiens, Plasma",5300 nM
O=C(O)CCC/C=C/CC1C2CCC(O2)C1CNC(=O)CNC(=O)CCCC1CCCCC1 (stereo not drawn),IC50,[2],120 nM
same,Inhibition,[3],289%
same,IC50,"[1]; Homo sapiens, Plasma",45 nM
same,Inhibition,[4],99%
same,Inhibition,[5],97%
same,Kd,[6],1.1 nM
same,Inhibition,[7],84%
same,Kb,[8],0.07 nM
same,Inhibition,[9],59%
same,Inhibition,[10],289%
same,Kb,[11],0.9 nM
COc1ccc(NCC(=O)NCC2C3CCC(O3)C2C/C=C/CCCC(=O)O)cc1 (stereo not drawn),IC50,"[1]; Homo sapiens, Plasma",13500 nM
COc1ccc(SCC(=O)NCC2C3CCC(O3)C2C/C=C/CCCC(=O)O)cc1 (stereo not drawn),IC50,"[1]; Homo sapiens, Plasma",1400 nM
CCCCC(=O)NCCC(=O)NCC1C2CCC(O2)C1C/C=C/CCCC(=O)O (stereo not drawn),IC50,"[1]; Homo sapiens, Plasma",14000 nM
CCCCCNC(=O)CCNC(=O)C1C2CCC(O2)C1C/C=C/CCCC(=O)O (stereo not drawn),IC50,"[1]; Homo sapiens, Plasma",14000 nM
CCCCCCC(=O)OCC(=O)NCC1C2CCC(O2)C1C/C=C/CCCC(=O)O (stereo not drawn),IC50,"[1]; Homo sapiens, Plasma",660 nM
O=C(O)CCC/C=C/CC1C2CCC(O2)C1CNC(=O)C(=O)Nc1ccccc1 (stereo not drawn),IC50,"[1]; Homo sapiens, Plasma",5500 nM
CCCCCC/C(S)=N/C/C(S)=N/CC1C2CC[C@@H](O2)C1C/C=C/CCCC(=O)O (stereo partly drawn),IC50,"[1]; Homo sapiens, Plasma",970 nM
same,IC50,"[12]; Homo sapiens, Plasma",9600 nM
same,Kd,[6],26.4 nM
CCCCCNCCC1C2CCC(O2)C1C/C=C/CCCC(=O)O (stereo not drawn),IC50,"[1]; Homo sapiens, Plasma",340000 nM
O=C(O)CCC/C=C/CC1C2CCC(O2)C1CNC(=O)CNC(=O)CCCCC1CCCCC1 (stereo not drawn),IC50,[2],1950 nM
same,IC50,"[1]; Homo sapiens, Plasma",160 nM
same,Kd,[6],2.6 nM
same,Kb,[8],0.07 nM
same,Kb,[11],2.5 nM
O=C(O)CCC/C=C/CC1C2CCC(O2)C1CNCCNc1ccccc1 (stereo not drawn),IC50,"[1]; Homo sapiens, Plasma",65000 nM
O=C(O)CCC/C=C/CC1C2CCC(O2)C1CNC(=O)CNC(=O)CSc1ccccc1 (stereo not drawn),IC50,[2],110 nM
same,Inhibition,[3],287%
same,IC50,"[1]; Homo sapiens, Plasma",21 nM
same,Inhibition,[4],98%
same,Inhibition,[5],92%
same,Kd,[6],41.4 nM
same,Inhibition,[7],53%
same,Kb,[8],2.4 nM
same,Inhibition,[9],42%
same,Inhibition,[10],235%
same,Kb,[11],1.8 nM
CCCCCC/C(S)=N/CC(=O)NCC1C2CCC(O2)C1C/C=C/CCCC(=O)O (stereo not drawn),Kb,"[13]; Cavia porcellus, Trachea",4.4 nM
same,Inhibition,[3],178%
same,IC50,"[1]; Homo sapiens, Plasma",40 nM
same,Kb,"[14]; Rattus norvegicus, Aorta",1.1 nM
same,Inhibition,[4],97%
same,Inhibition,[5],94%
same,IC50,"[12]; Homo sapiens, Plasma",230 nM
same,Kd,[6],12.4 nM
same,Inhibition,[7],51%
same,Inhibition,[9],56%
same,Inhibition,[10],158%
O=C(O)CCC/C=C/CC1C2CCC(O2)C1CNC(=O)CNC(=O)c1ccccc1 (stereo not drawn),IC50,"[1]; Homo sapiens, Plasma",2600 nM
O=C(O)CCC/C=C/CC1C2CCC(O2)C1CCNC(=O)Nc1ccccc1 (stereo not drawn),IC50,"[1]; Homo sapiens, Plasma",184000 nM
CCCCCCNC(=O)CC(=O)NC1C2CCC(O2)C1C/C=C/CCCC(=O)O (stereo not drawn),IC50,"[1]; Homo sapiens, Plasma",125000 nM
CCCCCNC(=O)CC(=O)NCC1C2CCC(O2)C1C/C=C/CCCC(=O)O (stereo not drawn),IC50,"[1]; Homo sapiens, Plasma",500 nM
CCCCCCCNC1C2CCC(O2)C1C/C=C/CCCC(=O)O (stereo not drawn),IC50,"[1]; Homo sapiens, Plasma",120000 nM
CCCCCCCNC(=O)CNC(=O)C1C2CCC(O2)C1C/C=C/CCCC(=O)O (stereo not drawn),IC50,"[1]; Homo sapiens, Plasma",30000 nM
O=C(O)CCC/C=C/CC1C2CCC(O2)C1NC(=O)CCCc1ccccc1 (stereo not drawn),IC50,"[1]; Homo sapiens, Plasma",11000 nM
O=C(O)CCC/C=C/CC1C2CCC(O2)C1CNC(=O)CCc1ccccc1 (stereo not drawn),IC50,"[1]; Homo sapiens, Plasma",3300 nM
O=C(O)CCC/C=C/CC1C2CCC(O2)C1CNC(=O)NCc1ccccc1 (stereo not drawn),IC50,"[1]; Homo sapiens, Plasma",26000 nM
CCCCCC(=O)NC(C)(C)C(=O)NCC1C2CCC(O2)C1C/C=C/CCCC(=O)O (stereo not drawn),IC50,"[1]; Homo sapiens, Plasma",520000 nM
CCCCCCCCC(=O)NCC(=O)NCC1C2CCC(O2)C1C/C=C/CCCC(=O)O (stereo not drawn),Kb,"[13]; Cavia porcellus, Trachea",1.4 nM
same,Inhibition,[3],252%
same,IC50,"[1]; Homo sapiens, Plasma",220 nM
same,Kb,"[14]; Rattus norvegicus, Aorta",7.1 nM
same,Inhibition,[4],99%
same,Inhibition,[5],98%
same,IC50,"[12]; Homo sapiens, Plasma",1100 nM
same,Kd,[6],8.3 nM
same,Inhibition,[7],31%
same,Inhibition,[9],39%
same,Inhibition,[10],138%
CCCCCNC(=O)CCC(=O)NC1C2CCC(O2)C1C/C=C/CCCC(=O)O (stereo not drawn),IC50,"[1]; Homo sapiens, Plasma",160000 nM
CCCCOC(=O)NCC(=O)NCC1C2CCC(O2)C1C/C=C/CCCC(=O)O (stereo not drawn),IC50,"[1]; Homo sapiens, Plasma",1100 nM
CC(C)(C)c1ccc(SCC(=O)NCC(=O)NCC2C3CCC(O3)C2C/C=C/CCCC(=O)O)cc1 (stereo not drawn),IC50,[2],150 nM
same,Inhibition,[3],191%
same,IC50,"[1]; Homo sapiens, Plasma",15 nM
same,Inhibition,[4],98%
same,Inhibition,[5],95%
same,Kd,[6],4.2 nM
same,Inhibition,[7],43%
same,Kb,[8],0.1 nM
same,Inhibition,[9],26%
same,Inhibition,[10],184%
same,Kb,[11],1.8 nM
CCCCCCNCC1C2CCC(O2)C1C/C=C/CCCC(=O)O (stereo not drawn),IC50,"[1]; Homo sapiens, Plasma",12000 nM
CCCCCC(=O)N(C)CC(=O)NCC1C2CCC(O2)C1C/C=C/CCCC(=O)O (stereo not drawn),IC50,"[1]; Homo sapiens, Plasma",3000 nM
CCCCNC(=O)NCC(=O)NCC1C2CCC(O2)C1C/C=C/CCCC(=O)O (stereo not drawn),IC50,"[1]; Homo sapiens, Plasma",1000 nM
O=C(O)CCC/C=C/CC1C2CCC(O2)C1CNNC(=O)Nc1ccccc1 (racemic),Inhibition,[3],151%
same,IC50,[1],90 nM
same,Inhibition,[4],97%
same,Inhibition,[5],96%
same,Inhibition,[7],42%
same,Inhibition,[9],56%
same,Inhibition,[10],59%
"O=C(O)CCC/C=C/CC1C2CCC(O2)C1CNNC(=O)Nc1ccccc1 (single isomer, unassigned; (+))",IC50,[1],20 nM
"CCCCCCC(=O)NCC(=O)NCC1C2CCC(O2)C1C/C=C/CCCC(=O)O (single isomer, unassigned; (+))",Kb,"[13]; Cavia porcellus, Trachea",174 nM
same,IC50,"[1]; Homo sapiens, Plasma",6600 nM
same,Kb,"[14]; Rattus norvegicus, Aorta",326 nM
CCCCCC(=O)NC(C)C(=O)NCC1C2CCC(O2)C1C/C=C/CCCC(=O)O (stereo in doubt; 48),IC50,[1],53000 nM
CCCCCC(=O)NC(C)C(=O)NCC1C2CCC(O2)C1C/C=C/CCCC(=O)O (stereo in doubt; 49),IC50,[1],900 nM
CCCCCCCC(=O)NCC(=O)NCC1C2CCC(O2)C1C/C=C/CCCC(=O)O (stereo in doubt; 51),Kb,[13],2 nM
same,IC50,[1],220 nM
same,Kb,[14],3.4 nM
same,Inhibition,[4],97%
same,Inhibition,[5],98%
same,IC50,[12],430 nM
same,Kd,[6],17.5 nM
same,Inhibition,[7],79%
same,Inhibition,[9],74%
same,Inhibition,[10],130%
O=C(O)Cc1ccc(CCNS(=O)(=O)c2ccc(Cl)cc2)cc1 [DALTROBAN],IC50,"[1]; Homo sapiens, Plasma",630 nM
